Assay results collected from several papers.
Each line is one published result; the experiments were not run side by side. Converted amounts (≈) assume the structure as drawn.

Structure (SMILES)	target or system	test	test system	conditions	measurement	value
N#Cc1ccc(-c2cc(COc3cc(C(F)(F)F)nc4ccccc34)on2)cc1	DND41	cell growth or viability, MTS	–	72 h	IC50	43.7 µM
CC[C@H]1OC(=O)[C@H](C)[C@@H](O[C@H]2C[C@@](C)(OC)[C@@H](O)[C@H](C)O2)[C@H](C)[C@@H](O[C@@H]2O[C@H](C)C[C@H](N(C)C)[C@H]2O)[C@](C)(O)C[C@@H](C)/C(=N\OCOCCOC)[C@H](C)[C@@H](O)[C@]1(C)O	Streptococcus agalactiae	microbial growth	–	clinical isolate	MIC90	8 µg/mL (≈ 9.56 µM)
N#CC(=C1C=CC(=NOC(=O)OCc2ccccc2)C=C1)c1ccccc1	Candida tropicalis	microbial killing, broth dilution	ATCC13803	48 h	MFC	256 µg/mL (≈ 718 µM)
CC(=O)NC[C@H]1CN(c2ccc(N3CCOCC3)c(F)c2)C(=O)O1	Streptococcus agalactiae	microbial growth	–	clinical isolate	MIC90	1 µg/mL (≈ 2.96 µM)
OC(Cn1cncn1)(Cn1cncn1)c1ccc(F)cc1F	Candida tropicalis	microbial growth, broth dilution	CGMCC2	48 h	MIC	2 µM
CN[C@H](CC(C)C)C(=O)N[C@H]1C(=O)N[C@@H](CC(N)=O)C(=O)N[C@H]2C(=O)N[C@H]3C(=O)N[C@H](C(=O)N[C@H](C(=O)O)c4cc(O)cc(O)c4-c4cc3ccc4O)[C@H](O)c3ccc(c(Cl)c3)Oc3cc2cc(c3O[C@@H]2O[C@H](CO)[C@@H](O)[C@H](O)[C@H]2O[C@H]2C[C@](C)(N)[C@H](O)[C@H](C)O2)Oc2ccc(cc2Cl)[C@H]1O	Streptococcus agalactiae	microbial growth	–	clinical isolate	MIC90	0.5 µg/mL (≈ 0.345 µM)
CC(=O)ON=C1C=CC(=C(C#N)c2ccccc2)C=C1	Candida tropicalis	microbial growth, broth dilution	ATCC13803	48 h	MIC	2 µg/mL
O=c1cc(OCc2cc(-c3ccc(Cl)cc3Cl)no2)c2ccccc2o1	DND41	cell growth or viability, MTS	–	72 h	IC50	> 100 µM
CC(=O)N1CCN(c2ccc(OCC3COC(Cn4ccnc4)(c4ccc(Cl)cc4Cl)O3)cc2)CC1 (stereo not shown)	Candida tropicalis	microbial growth, broth dilution	ATCC13803	48 h	MIC	8 µg/mL
FC(F)(F)c1cc(OCc2cc(-c3ccccc3)no2)c2ccccc2n1	DND41	cell growth or viability, MTS	–	72 h	IC50	65.2 µM
